Screening data (PubChem BioAssay)
Shown are actives, neighbours in structure and some others; about 2.9% of the full set was active somewhere.
mABHD4 FP = ABHD4 inhibitors, primary screen, biochemical, fluorescence polarization, mouse | (Lyso)-N-acylphosphatidylethanolamine lipase (Mus musculus), Q8VD66 | purified mABHD4, FP-Rh probe fluorescence polarization | inhibition, % at 8.92 µM | 370,000 compounds, 0.54% hits;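 active means inhibition exceeding the mean over every tested compound plus 3 SD, cut at about 30% in these data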;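 further: 0% = plate median of compound wells and 100% = S159A mutant with DMSO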
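Assay system: wild-type mouse ABHD4 protein; compound: single nominal dose of 8.92 µM, 0.89% DMSO final; schedule: 45 min + 60 min at 25 °C; measured by: FP readout, ex 525 nm / em 598 nm; evaluation: % inhibition of FP-Rh probe binding versus controls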
TCR CD3 inh = inhibitors of human TCR-CD3 interaction, primary screen, biochemical, fluorescence, TAMRA-labeled TCR probe. T-cell receptor (TCR). inhibition, % at 9.4 µM. 360,000 compounds, 0.37% hits; in the data active means inhibition above about 19%;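 further: recombinant mutant TCR 2C K166C tagged with TAMRA read by polarization; 0% = receptor in buffer alone and 100% = receptor with positive control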
PRMT1 inh = PRMT1 methyltransferase inhibitors, primary screen, biochemical, fluorescence polarization; Protein arginine N-methyltransferase 1 (Homo sapiens), Q99873; recombinant PRMT1, activity-based probe fluorescence polarization; inhibition, % at 2.79 µM; 370,000 compounds, 1.3% hits; AID 652257, 2013;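 active means inhibition above about 21% made by adding two undisclosed values, limit read from the data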
Target sequence (Q99873 whole entry, looked up): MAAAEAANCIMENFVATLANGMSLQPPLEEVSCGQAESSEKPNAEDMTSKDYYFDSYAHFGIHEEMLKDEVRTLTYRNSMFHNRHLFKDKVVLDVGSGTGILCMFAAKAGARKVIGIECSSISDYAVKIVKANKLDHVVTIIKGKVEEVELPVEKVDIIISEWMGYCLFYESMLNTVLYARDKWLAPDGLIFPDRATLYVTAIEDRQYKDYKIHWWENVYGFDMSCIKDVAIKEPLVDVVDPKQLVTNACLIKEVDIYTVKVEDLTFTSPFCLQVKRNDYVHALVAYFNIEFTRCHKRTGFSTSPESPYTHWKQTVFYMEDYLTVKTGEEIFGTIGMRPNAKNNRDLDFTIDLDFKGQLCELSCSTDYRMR
ATG4B inhibitor = ATG4B protease inhibitors, primary screen, biochemical, fluorescence, uHTS | ATG4B cleavage of LC3-PLA2, NBD-HPC fluorescence, 1 h | inhibition, % at 8.33 µM | 340,000 compounds, 0.51% hits; in the data active means inhibition above about 40%
SIAE primary = human SIAE inhibitors, primary screen, biochemical, fluorescence polarization, FP-Rh probe, 1536-well HTS. Sialate O-acetylesterase (Homo sapiens), Q9HAT2. SIAE FP-Rh probe binding. inhibition, % at 9.66 µM. 370,000 compounds, 0.69% hits;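 active means inhibition above a cutoff: mean of compounds within the control limits plus 3 SD of those, cut at about 17% in these data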;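 further: 0% = plate median of compound wells and 100% = probe without SIAE protein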
HTRA1 inh = HTRA1 serine protease inhibitors, primary screen, biochemical, fluorescence polarization, HTS; inhibition, % at 5.96 µM; recombinant HTRA1, FP-rhodamine activity-based probe; AID 504803, 2011; 340,000 compounds, 0.5% hits; in the data active means inhibition above about 36%;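 further: 0% = enzyme with DMSO and 100% = wells lacking enzyme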
SIAE confirm = human SIAE inhibitors, retest, confirmation, biochemical, fluorescence polarization, FP-Rh probe, triplicate | shares compounds with SIAE primary | SIAE FP-Rh activity-based probe | inhibition, % at 9.66 µM | 2,300 compounds, 13% hits | AID 1117263, 2014;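 active means mean inhibition of the replicates above the hit cutoff set in the primary screen, cut at about 17% in these data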;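 further: 0% = SIAE with DMSO and probe and 100% = probe without SIAE; inhibitors lower polarization as more probe stays unbound to SIAE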
* hit, by the source's call; · = not tested or not shown.

SMILES	mABHD4 FP	TCR CD3 inh	PRMT1 inh	ATG4B inhibitor	SIAE primary	HTRA1 inh	SIAE confirm
O=C(N/N=C\c1ccccn1)c1cccc(C(=O)N/N=C\c2ccccn2)n1	-5	18	-6	-2	21*	-2	21*
Cc1cc[n+](-c2[nH]c(=O)sc2/C=N/N=C(\[O-])CCn2c3ccccc3c3ccccc32)cc1	14	-5	5	-24	24*	·	11
COc1ccc2sc(-c3ccc(N(C)C)cc3)c(C#CC(C)(C)O)c2c1	6	3	-1	-10	-3	0	·
CCOC(=O)c1sc(NC(=O)Nc2cccc(Cl)c2)cc1C	-4	1	3	30	18*	-7	-6
CCCC(=O)OC12CCCN(C1)/C(=C/c1cccc(Cl)c1)C2 (configuration not stated)	-2	·	0	·	-1	·	·
COc1ccccc1/C=C1\SC(=S)N(N2C(=O)CCCC2=O)C1=O	16	1	0	-4	-3	-5	·
Cc1cc(N2CCCC2)n2nc(C)nc2n1	-8	-7	-5	-6	19*	2	-3
CC[n+]1ccc(/C=C/c2ccc(N(C)C)cc2)c2ccccc21	-139	-31	7	11	-68	-17	·
O=S1(=O)c2c(cccc2N2CC[C@@H](O)C2)O[C@@H]2CCN1C2	-1	·	3	·	-5	·	·
CN1CCCCC(NC(=O)CCl)C1=O (configuration not stated)	3	9	2	·	0	·	·
c1ccc(Oc2ccc(-c3ccnc4nc(N5CCN(c6ccccc6)CC5)nn34)cc2)cc1	-9	-7	-2	0	22*	-4	4
CC(=O)c1cccc(N(C(=O)c2ccco2)C(C(=O)NC2CCCCC2)c2ccc(C)o2)c1 (configuration not stated)	-1	-2	3	-8	19*	2	-8
CN(C)S(=O)(=O)c1ccc(C(=O)N2CCN(S(=O)(=O)c3ccc4c(c3)OCCO4)CC2)cc1	-1	4	-1	-9	20*	11	1
COC(=O)[C@H](C(C)C)N(Cc1cn(Cc2ccc(C)cc2)nn1)S(=O)(=O)c1ccc(F)cc1Br	-3	·	-7	·	4	·	·
C[C@H]1Cn2cnc(C(=O)NCC(=O)OC(C)(C)C)c2C(=O)N1	0	6	0	·	-2	4	·
CCCOc1ccc(-c2cc(C(C)=O)c3n(c2=O)CCC3)cc1	-4	·	-4	·	0	·	·
Cc1c(CCNC=O)cc(C)c2c3c(oc12)CCCC3	-1	-1	-1	2	89*	-19	5
CC(C)(C)NC(=O)C(c1cccc2ccccc12)n1c(=O)c(-c2ccccc2)nc2ccccc21 (configuration not stated)	2	11	0	·	-6	·	·
CCCC(=O)NCc1ccc2c(c1)cc(C)n2C	4	4	7	5	-4	7	·
COC(=O)c1[nH]c2ccc(Cl)cc2c1NC(=O)CN1CCC(C(N)=O)CC1	5	-2	-2	-9	22*	·	-5
Cc1cccc(OCCn2cc(/C=N/NC(=O)c3ccncc3)c3ccccc32)c1	7	7	1	-29	31*	6	-3
NC(=S)Nc1ccc(F)cc1F	3	4	-3	9	22*	2	2
C=CCOc1ccccc1CNc1ccccc1C	9	-3	-4	13	20*	9	2
CCOC(=O)C1CCN(S(=O)(=O)c2ccc(C)c(C(=O)NC3CCCCC3)c2)CC1	5	-3	-1	4	-6	6	·
Cc1ccc(N=C2C(=O)Nc3ccccc32)cc1	1	5	-1	-4	3	2	·
SMILES	mABHD4 FP	TCR CD3 inh	PRMT1 inh	ATG4B inhibitor	SIAE primary	HTRA1 inh	SIAE confirm
Cc1noc(C(=O)Nc2cccnc2)c1Cl	3	-5	-2	13	17*	8	-2
O=C(c1ccc(Cl)cc1)C1CCN(c2ncnc3sccc23)CC1	-6	·	4	·	-3	·	·
COc1cccc(CNC(=O)c2cccc(NC(=O)C3=C(C)OCCS3)c2)c1	-11	-9	1	4	21*	-4	-4
CCOC(=O)N1[C@@H]2C=C(C)[C@@H]2[C@@H]2[C@@H](C)C(=O)N21	0	3	-1	-4	78*	5	86*
COc1ccccc1NC(=O)C1=C(C)Nc2nc(-c3cccs3)nn2C1c1cccnc1 (configuration not stated)	-1	-4	4	2	18*	-9	0
O=C1C(Cl)=C(N2CCC(C(=O)O)CC2)C(=O)c2ccccc21	·	·	·	-6	·	7	·
O=C(CCN1C(=O)c2ccccc2C1=O)Nc1cccc(O)c1	-1	5	-6	3	20*	10	-1
COC(=O)c1ccc(C)c(NC(=O)C(CCSC)NC(=O)c2cc(OC)c(OC)c(OC)c2)c1 (configuration not stated)	-1	4	-1	3	17*	0	-4
CN(Cc1ccccc1Br)C(=O)CN1C(=O)NC2(CCCCCC2)C1=O	-1	-1	-3	-20	19*	-7	3
O=[N+]([O-])c1ccc(N/N=C/c2c[nH]c3ccccc23)cc1	10	-17	15	28	8	31	·
CCCN(C(=O)CCc1cn(CCC)c2ccccc12)c1ccc(Oc2cccnc2)cc1	3	0	-8	·	3	·	·
CS(=O)(=O)NCCCCCCNS(C)(=O)=O	-5	4	-4	-7	17*	4	0
COC(=O)C1=C(C(=O)OC)[C@@]2([C@@H](Cc3ccc(C)cc3)Nc3ccccc3)C=C[C@@H]1O2	-1	·	12	·	9	·	·
CC(C)CN1C=C2C(=O)C(C)(OC(=O)C3CCCC3)C(=O)C=C2C=C1c1ccsc1 (configuration not stated)	13	5	6	2	8	26	·
O=C1C2C3C=CC(C4CC34)C2C(=O)N1/N=C/c1ccc(-c2ccc(F)cc2[N+](=O)[O-])o1 (configuration not stated)	3	-3	2	-14	-2	10	·
